Publication PMC11646436 (International Journal of Nanomedicine, 2024)

Assays:
BxPC-3 cells = experiment: MTT cytotoxicity assay; format: cell-based; details: Homo sapiens, BXPC-3, 48 h
Summary of the method: (§1)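 Seeding was 2×10^4 per well for AsPC-1 and 1×10^4 for PANC-1, BxPC-3, Mia PaCa-2 and SU.86.86; cells adhered for 24 h at 37°C in 5% CO2. Test compound was given at 0.01, 0.1, 1, 10 and 100 μM for 48 h. MTT (5 mg/mL stock in PBS) was added for 4 h, dissolved in DMSO, and read at 490 nm. Viability was calculated against drug-free cells and cell-free blanks. Mean ± SD, n = 3.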

AsPC-1 cells [1] = experiment: Transwell cell invasion assay; format: cell-based, Human; details: AsPC-1, 1 μM, 48 h
Summary of the method: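 AsPC-1 cells (1×10^4) were placed in serum-free medium in the upper chamber of 8-μm-pore transwells, with complete medium below, and treated with 1 μM test compound for 48 h. Cells on the upper membrane surface were swabbed off. Cells on the lower surface were stained with 0.5% crystal violet and counted per field under bright-field microscopy. Mean ± SD, n = 3.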

AsPC-1 cells [2] = experiment: Cellular accumulation by LC-MS/MS; format: cell-based, Human; details: AsPC-1, 10 μM, 48 h; Gem (Gem group), Gem and tcGem (LipotcGem group)
Summary of the method: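 AsPC-1 cells were seeded at 5×10^6 per 10 cm dish overnight and exposed to 10 μM test compound for 12, 24 or 48 h. Cells were washed, counted and sonicated at 4°C in methanol-water (1:1). Parent nucleoside and prodrug were quantified by LC-MS/MS on a C8 UPLC column. The gradient was water/acetonitrile with 0.1% formic acid at 0.2 mL/min.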

[3] = Tissue distribution in AsPC-1 tumor-bearing mice; format: in vivo, BALB/c nude mice; details: i.v. 38 μmol/kg
Summary of the method: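 BALB/c nude mice carrying subcutaneous AsPC-1 tumours (5×10^6 cells, right flank; 300–500 mm3) received one i.v. bolus at an equimolar 38 μmol/kg (parent drug 10 mg/kg; liposomal prodrug 19 mg/kg). After cardiac perfusion, tumour, heart, liver, spleen, lung, kidney and pancreas were collected at 0.5, 4, 8, 12 and 24 h. Parent nucleoside and prodrug were measured by LC-MS/MS.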

AsPC-1 cells [4] = experiment: Cell cycle analysis by flow cytometry; format: cell-based, Human; details: AsPC-1, 10 μM, 24 h
Summary of the method: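 AsPC-1 cells were seeded at 5×10^5 per well in 6-well plates and exposed to 10 μM test compound. They were then fixed overnight in cold 70% ethanol, stained with propidium iodide containing RNase A in the dark at room temperature, and analysed by flow cytometry for cell-cycle phase percentages. Mean ± SD, n = 3.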

PANC-1 cells = experiment: MTT cytotoxicity assay; format: cell-based, Human
AsPC-1 cells [5] = experiment: MTT cytotoxicity assay; format: cell-based; details: Homo sapiens, ASPC1, 48 h, AsPC-1, 48 h incubation, 2×10^4 cells per well
Summary of the method: as §1

Mia PaCa-2 cells = experiment: MTT cytotoxicity assay; format: cell-based; details: Homo sapiens
[6] = tested on: AsPC-1 subcutaneous xenograft; experiment: Pharmacodynamics in AsPC-1 subcutaneous xenograft model; format: in vivo, BALB/c nude mice
Summary of the method: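 Female BALB/c nude mice (18–20 g) received 5×10^6 AsPC-1 cells subcutaneously in the right flank. At ~100 mm3 they were sorted by volume and randomised into three groups. Dosing was i.v., Q3D × 6: 5% glucose vehicle, parent drug 10 mg/kg, or liposomal test compound 5 mg/kg. Tumour volume and body weight were followed throughout. Tumours were weighed on Day 30, one week after the last dose, and organs were taken for H&E. n = 5.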

SU.86.86 cells = experiment: MTT cytotoxicity assay; format: cell-based; details: Homo sapiens, SU.86.86, 48 h
Summary of the method: as §1

[7] = tested on: AsPC-1-luc orthotopic xenograft; experiment: Pharmacodynamics in AsPC-1-luc orthotopic xenograft model; format: in vivo, BALB/c nude mice
Summary of the method: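 AsPC-1-luc cells were grown in RPMI-1640 with 10% FBS and 0.5 μg/mL puromycin. Under anaesthesia, 3×10^6 cells in 25 μL were injected into the pancreas of BALB/c nude mice. On day 7, luciferase substrate was given i.p. and mice were IVIS-imaged within 5 min, then grouped by bioluminescence. Dosing was i.v., Q3D × 6: 5% glucose, parent drug 10 mg/kg, or liposomal test compound 5 mg/kg. Mice were imaged on Days 17 and 27, followed by ex vivo organ imaging.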

`Nc1ccn([C@@H]2O[C@H](CO)[C@@H](O)C2(F)F)c(=O)n1` [Gem, Gemcitabine] gave an IC50 (BxPC-3 cells) of 4.35 µM, an invading cells (AsPC-1 cells [1]) of 129 ± 27 cells per field and an intracellular accumulation (AsPC-1 cells [2]) of 0.0015 nmol/10^6 cells. The concentration in tumors ([3]; 8 h, Gem (Gem group), Gem and tcGem (LipotcGem group)) was 0.004 µmol/g, the “Gem concentration in tumor tissues and plasma over time” value [3] was “undetectable beyond 8 h” and the “Percentage of cells (%) S” value (AsPC-1 cells [4]) was 35%. The IC50 (PANC-1 cells; Homo sapiens, PANC-1, 48 h) was over 100 µM, the cell viability (PANC-1 cells; PANC-1, lower cell densities and extended exposure time) was “above 50%” and the IC50 (AsPC-1 cells [5]) was over 100 µM. For the same compound, the IC50 (Mia PaCa-2 cells; MIA PaCa-2, 48 h) was over 100 µM, the IC50 (Mia PaCa-2 cells; MIA PaCa-2, 72 h) was 73.5 µM and the “tumor inhibition rate (TIR), tumor weight” value ([6]; Day 30, i.v. Q3D × 6, Gem 10 mg/kg, LipotcGem 5 mg/kg) was 49%. For the same compound, the “tumor inhibition rate (TIR), tumor volume” value ([6]; i.v. Q3D × 6, Gem 10 mg/kg, LipotcGem 5 mg/kg) was 50%, the body weight ([6]; subcutaneous model, throughout treatment) was “No significant weight loss” and the IC50 (SU.86.86 cells) was over 100 µM. For the same compound, the “metastatic burden (bioluminescent signals, liver and intestine)” value ([7]; Day 27, ex vivo) was “moderate” and the “tumor inhibition rate (TIR)” value ([7]; orthotopic model, i.v. Q3D × 6, Gem 10 mg/kg, LipotcGem 5 mg/kg) was 50%.
